Assay [1] has as its target Serine/threonine-protein kinase VRK2 (Homo sapiens) (UniProt Q86Y07). Briefly: Inhibition of VRK2 Lys2 labeling site in human A-375 cells at 5 uM by KiNativ Profiling analysis relative to control. Format: cell-based.
The target of assay [2] is Mitogen-activated protein kinase 8 (Homo sapiens, UniProt P45983). Briefly: Inhibition of JNK1 Lys2 labeling site in human A-375 cells at 5 uM by KiNativ Profiling analysis relative to control. The format is cell-based.
For assay [3], the target named is Tyrosine-protein kinase Fer (Homo sapiens, UniProt P16591). The experiment in a line: Inhibition of FER ACT labeling site in human A-375 cells at 5 uM by KiNativ Profiling analysis relative to control. The format is cell-based.
Sequence of Tyrosine-protein kinase Fer (P16591 whole entry, looked up): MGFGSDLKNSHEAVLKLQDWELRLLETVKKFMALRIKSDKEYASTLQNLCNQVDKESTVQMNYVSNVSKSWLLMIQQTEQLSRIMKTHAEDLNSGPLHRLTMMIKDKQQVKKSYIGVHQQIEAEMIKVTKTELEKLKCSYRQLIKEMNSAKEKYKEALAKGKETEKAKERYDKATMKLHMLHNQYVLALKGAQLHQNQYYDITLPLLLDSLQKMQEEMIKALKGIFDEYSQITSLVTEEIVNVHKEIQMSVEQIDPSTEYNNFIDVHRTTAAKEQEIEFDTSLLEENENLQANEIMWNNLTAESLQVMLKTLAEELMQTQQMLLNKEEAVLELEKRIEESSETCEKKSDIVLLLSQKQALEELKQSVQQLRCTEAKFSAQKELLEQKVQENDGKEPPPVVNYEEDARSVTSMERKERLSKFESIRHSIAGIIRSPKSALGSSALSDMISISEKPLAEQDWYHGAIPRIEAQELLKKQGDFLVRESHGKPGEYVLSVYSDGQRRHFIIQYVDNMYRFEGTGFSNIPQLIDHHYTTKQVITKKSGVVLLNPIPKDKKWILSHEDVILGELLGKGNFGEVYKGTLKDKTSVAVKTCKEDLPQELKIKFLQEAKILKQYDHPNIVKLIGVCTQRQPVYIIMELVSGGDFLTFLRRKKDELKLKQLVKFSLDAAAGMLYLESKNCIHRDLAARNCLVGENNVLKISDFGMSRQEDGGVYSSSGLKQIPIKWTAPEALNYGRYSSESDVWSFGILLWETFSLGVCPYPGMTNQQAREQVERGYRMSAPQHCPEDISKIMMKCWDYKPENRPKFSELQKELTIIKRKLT
In assay [4] the target is T1, Mitogen-activated protein kinase 12 (Homo sapiens) (UniProt P53778).
T1 sequence (whole entry): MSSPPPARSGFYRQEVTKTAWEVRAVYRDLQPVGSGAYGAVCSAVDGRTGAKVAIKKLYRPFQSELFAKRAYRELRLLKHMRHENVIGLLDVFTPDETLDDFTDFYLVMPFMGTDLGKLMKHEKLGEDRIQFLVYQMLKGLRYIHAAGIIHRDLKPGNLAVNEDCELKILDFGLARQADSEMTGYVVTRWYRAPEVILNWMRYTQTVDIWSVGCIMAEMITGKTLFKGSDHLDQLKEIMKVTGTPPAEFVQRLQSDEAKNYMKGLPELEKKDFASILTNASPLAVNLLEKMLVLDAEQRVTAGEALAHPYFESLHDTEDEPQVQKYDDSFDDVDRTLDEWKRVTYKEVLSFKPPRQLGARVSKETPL
Briefly: Inhibition of p38 gamma Lys2 labeling site in human A-375 cells at 5 uM by KiNativ Profiling analysis relative to control. Format: cell-based.

Assay [5] addresses Dual specificity mitogen-activated protein kinase kinase 1 (Homo sapiens) (UniProt Q02750). The experiment in a line: Inhibition of MAP2K1 Lys2 labeling site harbouring IMHRDVKPSNILVNSR in human A-375 cells at 0.5 uM by KiNativ Profiling analysis relative to control. The format is cell-based.
The target of assay [6] is TRAF2 and NCK-interacting protein kinase (Homo sapiens) (UniProt Q9UKE5). The experiment in a line: Inhibition of ZC2/TNIK Lys2 labeling site in human A-375 cells at 0.05 uM by KiNativ Profiling analysis relative to control. The format is cell-based.
Sequence of TRAF2 and NCK-interacting protein kinase (Homo sapiens) (Q9UKE5 whole entry, looked up): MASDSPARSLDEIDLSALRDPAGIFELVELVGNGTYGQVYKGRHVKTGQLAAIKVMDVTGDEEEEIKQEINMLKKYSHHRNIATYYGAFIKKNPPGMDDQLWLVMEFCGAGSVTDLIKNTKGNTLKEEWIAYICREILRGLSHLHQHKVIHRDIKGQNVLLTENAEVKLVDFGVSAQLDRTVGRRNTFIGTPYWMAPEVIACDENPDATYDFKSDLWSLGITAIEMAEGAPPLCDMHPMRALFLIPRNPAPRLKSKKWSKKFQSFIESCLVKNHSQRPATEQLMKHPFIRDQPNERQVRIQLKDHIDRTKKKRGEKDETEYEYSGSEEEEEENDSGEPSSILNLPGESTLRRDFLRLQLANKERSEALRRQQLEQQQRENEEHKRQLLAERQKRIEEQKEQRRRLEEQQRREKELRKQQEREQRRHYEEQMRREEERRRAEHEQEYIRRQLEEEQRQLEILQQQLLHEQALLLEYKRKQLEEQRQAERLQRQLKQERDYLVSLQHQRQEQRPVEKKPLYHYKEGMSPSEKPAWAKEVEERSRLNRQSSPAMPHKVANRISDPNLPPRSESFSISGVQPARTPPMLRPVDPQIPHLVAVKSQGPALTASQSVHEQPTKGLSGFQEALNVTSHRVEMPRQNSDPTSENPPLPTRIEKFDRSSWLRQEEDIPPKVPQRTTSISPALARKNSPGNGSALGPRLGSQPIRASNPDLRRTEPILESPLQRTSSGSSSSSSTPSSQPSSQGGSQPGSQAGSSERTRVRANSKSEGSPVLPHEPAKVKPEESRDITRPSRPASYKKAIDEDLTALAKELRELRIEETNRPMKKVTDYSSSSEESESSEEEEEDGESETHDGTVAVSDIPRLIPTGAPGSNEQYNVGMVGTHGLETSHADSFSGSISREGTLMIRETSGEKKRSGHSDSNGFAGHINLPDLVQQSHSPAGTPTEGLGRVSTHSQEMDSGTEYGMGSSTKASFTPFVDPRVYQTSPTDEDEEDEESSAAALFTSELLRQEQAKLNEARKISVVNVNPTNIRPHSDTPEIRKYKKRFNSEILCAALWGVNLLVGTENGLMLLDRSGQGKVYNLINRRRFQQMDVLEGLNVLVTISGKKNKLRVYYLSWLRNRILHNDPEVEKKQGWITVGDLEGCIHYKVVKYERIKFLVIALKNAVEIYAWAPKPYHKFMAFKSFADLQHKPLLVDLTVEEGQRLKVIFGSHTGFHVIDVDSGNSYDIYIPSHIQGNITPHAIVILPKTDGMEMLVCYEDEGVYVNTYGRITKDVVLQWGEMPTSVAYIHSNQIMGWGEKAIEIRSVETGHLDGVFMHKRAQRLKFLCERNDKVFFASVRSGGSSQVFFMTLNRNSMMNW
The target in assay [7] is T2, Serine/threonine-protein kinase ULK3 (Homo sapiens) (UniProt Q6PHR2).
T2 sequence (whole entry): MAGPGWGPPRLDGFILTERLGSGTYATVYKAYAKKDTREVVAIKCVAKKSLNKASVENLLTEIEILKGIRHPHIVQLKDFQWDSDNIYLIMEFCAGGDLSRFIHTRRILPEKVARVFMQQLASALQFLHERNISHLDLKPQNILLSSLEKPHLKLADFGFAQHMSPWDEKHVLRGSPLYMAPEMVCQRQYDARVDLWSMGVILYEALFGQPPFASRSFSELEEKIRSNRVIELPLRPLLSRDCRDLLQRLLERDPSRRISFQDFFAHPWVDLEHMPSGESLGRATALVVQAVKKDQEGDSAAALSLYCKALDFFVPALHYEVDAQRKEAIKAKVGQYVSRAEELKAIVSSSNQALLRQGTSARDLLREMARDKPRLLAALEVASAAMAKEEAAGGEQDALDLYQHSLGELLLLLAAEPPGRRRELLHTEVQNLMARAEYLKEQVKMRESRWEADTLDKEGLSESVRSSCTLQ
Briefly: Inhibition of ULK3 Lys2 labeling site in human A-375 cells at 0.5 uM by KiNativ Profiling analysis relative to control. The format is cell-based.

Assay [8] addresses T3, Dual specificity mitogen-activated protein kinase kinase 3 (Homo sapiens) (UniProt P46734).
T3 sequence (whole entry): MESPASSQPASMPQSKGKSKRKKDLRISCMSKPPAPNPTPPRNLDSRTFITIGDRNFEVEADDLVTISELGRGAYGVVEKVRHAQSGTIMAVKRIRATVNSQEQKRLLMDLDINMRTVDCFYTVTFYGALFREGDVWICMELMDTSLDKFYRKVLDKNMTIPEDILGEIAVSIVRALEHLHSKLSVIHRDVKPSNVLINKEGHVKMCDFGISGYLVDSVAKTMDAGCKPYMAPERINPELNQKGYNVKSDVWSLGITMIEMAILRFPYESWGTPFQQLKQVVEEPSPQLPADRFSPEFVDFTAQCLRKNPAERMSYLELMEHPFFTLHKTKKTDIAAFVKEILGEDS
Briefly: Inhibition of MAP2K3 Lys2 labeling site in human A-375 cells at 0.05 uM by KiNativ Profiling analysis relative to control. Format: cell-based.

The target of assay [9] is Proto-oncogene tyrosine-protein kinase Src (Homo sapiens, UniProt P12931). Briefly: Inhibition of SRC (unknown origin) Lys1 labeling site by KiNativ Profiling analysis.
Sequence of Proto-oncogene tyrosine-protein kinase Src (P12931 2-536 limits assumed): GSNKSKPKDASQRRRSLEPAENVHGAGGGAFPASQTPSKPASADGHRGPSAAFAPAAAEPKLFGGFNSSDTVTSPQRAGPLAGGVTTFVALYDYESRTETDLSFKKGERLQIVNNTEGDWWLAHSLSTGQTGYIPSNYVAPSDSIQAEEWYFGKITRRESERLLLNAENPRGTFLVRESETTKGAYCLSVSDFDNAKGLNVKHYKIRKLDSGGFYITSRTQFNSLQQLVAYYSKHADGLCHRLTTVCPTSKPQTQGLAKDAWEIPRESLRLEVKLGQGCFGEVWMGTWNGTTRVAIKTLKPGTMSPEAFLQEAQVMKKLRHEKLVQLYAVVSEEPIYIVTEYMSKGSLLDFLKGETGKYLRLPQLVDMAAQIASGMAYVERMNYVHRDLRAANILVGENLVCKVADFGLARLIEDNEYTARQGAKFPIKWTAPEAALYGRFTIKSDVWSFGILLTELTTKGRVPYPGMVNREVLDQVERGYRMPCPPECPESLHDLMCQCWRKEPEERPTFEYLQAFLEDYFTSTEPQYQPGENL
Assay [10] has as its target Serine/threonine-protein kinase mTOR (Homo sapiens) (UniProt P42345). Briefly: Inhibition of FRAP ATP labeling site in human A-375 cells at 0.5 uM by KiNativ Profiling analysis relative to control. Format: cell-based. The essentials: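 Live A375 melanoma cells were treated with compound at 0.5 or 5 μM, then lysed. Lysates were labeled with a lysine-reactive ATP or ADP-biotin probe. The read-out was protection of each kinase probe-labeling site from labeling, relative to control.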

For assay [11], the target named is TRAF2 and NCK-interacting protein kinase (Homo sapiens) (UniProt Q9UKE5). Briefly: Inhibition of ZC2/TNIK Lys1 labeling site in human A-375 cells at 0.5 uM by KiNativ Profiling analysis relative to control. The format is cell-based.
The test system of another assay is GEN2.2. Briefly: Inhibition of CL097 induced p-105 phosphorylation level in human GEN2.2 cells at 1 uM preincubated with compound for 1 hr followed by CL097 stimulation and measured after 30 mins by Western blot analysis. The format is functional, cell-based. The essentials: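 Gen2.2 cells were pretreated with compound at 1 μM for 1 h, then stimulated with CL097 for 30 min. Lysates were analysed by Western blot for phosphorylation of p105, p38 and JNK1/2.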

Molecules are shown by their SMILES. Active and inactive are the calls of the source. The calls are words filed in the database; no cut-off is given here.

Sequence of Mitogen-activated protein kinase 8 (P45983 whole entry): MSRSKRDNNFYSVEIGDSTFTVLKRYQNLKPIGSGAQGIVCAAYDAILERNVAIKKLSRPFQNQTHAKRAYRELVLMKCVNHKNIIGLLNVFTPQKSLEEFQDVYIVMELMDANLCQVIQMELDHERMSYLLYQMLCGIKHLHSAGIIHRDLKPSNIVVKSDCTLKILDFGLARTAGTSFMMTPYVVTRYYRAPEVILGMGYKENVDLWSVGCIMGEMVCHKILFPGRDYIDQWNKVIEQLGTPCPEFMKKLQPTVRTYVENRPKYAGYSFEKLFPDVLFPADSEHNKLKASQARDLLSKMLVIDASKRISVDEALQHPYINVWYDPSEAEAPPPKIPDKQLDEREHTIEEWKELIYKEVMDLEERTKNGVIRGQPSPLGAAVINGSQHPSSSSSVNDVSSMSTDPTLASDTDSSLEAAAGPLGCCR
Sequence of Serine/threonine-protein kinase VRK2 (Homo sapiens) (Q86Y07 whole entry): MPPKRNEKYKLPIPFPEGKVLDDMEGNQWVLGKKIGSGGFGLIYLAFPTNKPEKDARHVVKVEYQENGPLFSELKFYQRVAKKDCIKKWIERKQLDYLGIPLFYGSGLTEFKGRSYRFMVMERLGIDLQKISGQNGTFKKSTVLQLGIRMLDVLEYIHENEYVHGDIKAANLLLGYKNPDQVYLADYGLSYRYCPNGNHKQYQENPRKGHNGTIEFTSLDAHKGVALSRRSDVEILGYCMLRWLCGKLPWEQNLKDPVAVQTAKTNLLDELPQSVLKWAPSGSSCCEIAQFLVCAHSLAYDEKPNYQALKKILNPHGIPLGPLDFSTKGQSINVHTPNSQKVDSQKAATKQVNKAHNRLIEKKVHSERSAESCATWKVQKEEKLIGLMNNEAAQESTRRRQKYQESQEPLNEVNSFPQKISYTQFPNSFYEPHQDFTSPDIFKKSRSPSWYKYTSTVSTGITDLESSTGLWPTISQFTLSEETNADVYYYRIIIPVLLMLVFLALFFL
Sequence of Dual specificity mitogen-activated protein kinase kinase 1 (Homo sapiens) (Q02750 whole entry): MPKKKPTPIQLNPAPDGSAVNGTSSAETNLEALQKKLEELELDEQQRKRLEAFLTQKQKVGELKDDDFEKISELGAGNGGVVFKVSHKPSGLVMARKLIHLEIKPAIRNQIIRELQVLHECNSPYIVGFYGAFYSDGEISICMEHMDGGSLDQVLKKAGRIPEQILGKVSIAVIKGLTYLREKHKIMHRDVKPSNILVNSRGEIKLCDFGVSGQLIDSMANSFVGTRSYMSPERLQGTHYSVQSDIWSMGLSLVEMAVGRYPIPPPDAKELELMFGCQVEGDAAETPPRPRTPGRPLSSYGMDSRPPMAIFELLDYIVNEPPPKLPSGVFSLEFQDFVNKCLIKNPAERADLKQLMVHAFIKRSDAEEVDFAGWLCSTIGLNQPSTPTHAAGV

As for `CCN1CCN(Cc2ccc(NC(=O)c3ccc(C)c(/C=C/c4cnc5[nH]ccc5c4OC)c3)cc2C(F)(F)F)CC1`, the inhibition in [1] turned out to be 21.5%; in assay [2] it was 76.9%; in [3] it was 74%; in assay [4], 52.7%; in [5], 19.2%; in assay [6], 19.5%. For the same compound, the inhibition is 8.5% in [7], 2.6% in [8], 0.8% in assay [10] and 74.9% in assay [11]. The same compound displayed an IC50 in assay [9] of 204 nM.

For `CNc1cc(Oc2cc(C(=O)Nc3cc(-n4cnc(C)c4)cc(C(F)(F)F)c3)ccc2C)ncn1`, the inhibition entry in the assay with GEN2.2 is “inactive”.

For `CCN1CCN(Cc2ccc(NC(=O)c3ccc(C)c(Oc4ccnc5[nH]ccc45)c3)cc2C(F)(F)F)CC1`, the inhibition in [1] was 12.7%; in [2] it was 90.3%; in [3] it was 96.8%; in assay [4], > 94%; in assay [5], 28.4%; in [6], 32.6%. For the same compound, the inhibition in assay [7] was -2.5%; in [8] it was 12.6%; in assay [10], -3%; in assay [11] it was 77.9%. Besides, in the assay with GEN2.2, the inhibition entry was “Active”. This compound yielded an IC50 in assay [9] of 113 nM.

As usually defined, the inhibition is the change of the read-out against control, counted positive when it falls. The IC50 is the concentration at which inhibition is half-maximal.

The values above are taken from ChEMBL document CHEMBL5696442, “Discovery of type II inhibitors of TGFβ-activated kinase 1 (TAK1) and mitogen-activated protein kinase kinase kinase kinase 2 (MAP4K2)” (J Med Chem, 2015).
